# Data from ChEMBL document CHEMBL2440006, “Mastering tricyclic ring systems for desirable functional cannabinoid activity” (Eur J Med Chem, 2013).
# Calls of active or inactive are those of the source. The calls are words filed in the database; no cut-off is given here.
# How the values were obtained:
# [1] = Selectivity ratio of Ki for rat CB1 receptor to Ki for human CB2 receptor
# [2] = target: T1, Cannabinoid receptor 2 (Homo sapiens, UniProt P34972); test: Displacement of [3H]-CP55940 from human CB2 receptor expressed in HEK293 cells after 1.5 hrs by microbeta liquid scintillation counting analysis; assay type: cell-based
# T1 sequence (P34972 whole entry): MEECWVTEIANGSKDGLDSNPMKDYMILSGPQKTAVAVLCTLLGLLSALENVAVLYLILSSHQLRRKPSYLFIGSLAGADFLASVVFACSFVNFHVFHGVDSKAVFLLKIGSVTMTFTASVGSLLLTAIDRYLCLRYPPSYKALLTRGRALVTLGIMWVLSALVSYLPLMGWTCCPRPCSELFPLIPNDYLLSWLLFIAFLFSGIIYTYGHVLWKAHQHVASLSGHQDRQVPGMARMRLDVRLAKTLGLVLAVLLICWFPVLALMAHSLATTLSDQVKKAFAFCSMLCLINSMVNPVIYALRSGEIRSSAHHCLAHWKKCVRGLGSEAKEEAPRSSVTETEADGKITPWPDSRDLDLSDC
# How it was run: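 Membranes from rat brain homogenate (CB1) or HEK293 cells expressing human CB2. GF/B filtration, then scintillation counting. IC50 by three-parameter logistic fit, Ki by Cheng-Prusoff. Three experiments in triplicate.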
# [3] = target: Cannabinoid receptor 1 (Rattus norvegicus, UniProt P20272); test: Displacement of [3H]-CP55940 from CB1 receptor in rat brain homogenate after 1.5 hrs by microbeta liquid scintillation counting analysis; assay type: tissue-based
# Sequence of Cannabinoid receptor 1 (P20272 whole entry): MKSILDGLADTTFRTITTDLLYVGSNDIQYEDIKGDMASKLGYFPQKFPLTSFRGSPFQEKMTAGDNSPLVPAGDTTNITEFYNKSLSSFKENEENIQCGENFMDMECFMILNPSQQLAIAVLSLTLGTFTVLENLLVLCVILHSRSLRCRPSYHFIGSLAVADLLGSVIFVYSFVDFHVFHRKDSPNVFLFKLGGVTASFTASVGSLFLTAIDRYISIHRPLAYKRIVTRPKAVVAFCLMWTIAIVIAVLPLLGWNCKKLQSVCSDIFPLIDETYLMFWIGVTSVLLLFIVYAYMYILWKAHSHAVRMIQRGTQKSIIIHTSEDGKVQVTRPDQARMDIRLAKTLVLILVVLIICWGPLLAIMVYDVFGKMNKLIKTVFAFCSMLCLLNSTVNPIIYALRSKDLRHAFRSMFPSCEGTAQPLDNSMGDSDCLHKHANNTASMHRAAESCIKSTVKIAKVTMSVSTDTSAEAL
# How it was run: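 Membranes from rat brain homogenate (CB1) or HEK293 cells expressing human CB2. […] GF/B filtration, then scintillation counting. […] IC50 by three-parameter logistic fit, Ki by Cheng-Prusoff. Three experiments in triplicate.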
# [4] = target: T1, Cannabinoid receptor 2; test: Induction of human CB2 receptor internalization expressed in HEK293 cells at 10 uM relative to CP55940; assay type: cell-based
# How it was run: (§1)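 Cells stably expressing human CB1 or human CB2 receptors, exposed to test compound alone. […] Mean of two determinations.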
# [5] = target: Cannabinoid receptor 1 (Homo sapiens) (UniProt P21554); test: Induction of human CB1 receptor internalization expressed in HEK293 cells at 10 uM relative to CP55940; assay type: cell-based; how it was run: as §1
# Sequence of Cannabinoid receptor 1 (Homo sapiens) (P21554 whole entry): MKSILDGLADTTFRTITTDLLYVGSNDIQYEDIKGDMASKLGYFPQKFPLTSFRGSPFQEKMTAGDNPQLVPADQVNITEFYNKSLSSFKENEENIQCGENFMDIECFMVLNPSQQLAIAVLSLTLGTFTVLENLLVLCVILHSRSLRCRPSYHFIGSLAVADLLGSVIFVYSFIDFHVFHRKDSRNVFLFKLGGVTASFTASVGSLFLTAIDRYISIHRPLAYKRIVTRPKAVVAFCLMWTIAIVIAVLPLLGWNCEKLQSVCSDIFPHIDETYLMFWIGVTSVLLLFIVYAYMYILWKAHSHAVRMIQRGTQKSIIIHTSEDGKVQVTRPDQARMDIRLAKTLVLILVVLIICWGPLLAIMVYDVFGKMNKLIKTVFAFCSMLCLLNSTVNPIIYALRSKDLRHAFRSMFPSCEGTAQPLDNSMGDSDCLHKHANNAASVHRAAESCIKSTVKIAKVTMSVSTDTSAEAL
# [6] = target: T1, Cannabinoid receptor 2; test: Partial agonist activity at human recombinant CB2 receptor expressed in CHO cells after 1 hr by [35S]GTPgammaS binding assay relative to CP55940; assay type: functional, cell-based
# How it was run: (§2)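 Membranes from CHO cells expressing hCB1 or hCB2, preincubated at least 15 min on ice with 30 μM GDP solution. GTP-γ-[35S] with WGA-PVT SPA beads. Eight concentrations, 0.001–10 μM, in duplicate. Incubated 1 h at room temperature, centrifuged, then a further 1 h before counting. […] Mean of two determinations.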
# [7] = target: Cannabinoid receptor 1 (Homo sapiens) (UniProt P21554); test: Agonist activity at human recombinant CB1 receptor expressed in CHO cells after 1 hr by [35S]GTPgammaS binding assay relative to CP55940; assay type: functional, cell-based; how it was run: as §2
# [8] = target: Cannabinoid receptor 1 (Homo sapiens) (UniProt P21554); test: Partial agonist activity at human recombinant CB1 receptor expressed in CHO cells after 1 hr by [35S]GTPgammaS binding assay relative to CP55940; assay type: functional, cell-based; how it was run: as §2
# [9] = target: T1, Cannabinoid receptor 2; test: Reduction of CP55940-induced human CB2 receptor internalization expressed in HEK293 cells at 3 uM relative to control; assay type: cell-based; design: scale not given: the % may be the effect or the level left
# [10] = target: T1, Cannabinoid receptor 2; test: Inverse agonist activity at human recombinant CB2 receptor expressed in CHO cells after 1 hr by [35S]GTPgammaS binding assay relative to CP55940; assay type: functional, cell-based; how it was run: as §2
SMILES,Ratio Ki [1],Ki ([2]; read-out: Ki),Ki ([3]; read-out: Ki),Activity [4],Activity [5],further results
O=C(c1ccc2c(c1)c1ccccc1n2CCCl)N1CCCCC1,4.55,519 nM,2360 nM,,,
CCCCCn1c2ccccc2c2cc(C(=O)N3CCCCC3)ccc21,1.05,73 nM,77 nM,118%,140%,Emax [6]: 30.8%; Emax [7]: 73.6%
CCCCCn1c2ccc(C(=O)N3CCCCC3)cc2c2ccc(OC)cc21,1.71,,,-1.1%,33.4%,Emax [8]: 30.4%; Activity [9]: Active; Emax [10]: -76.4%
CCCCCn1c2ccccc2c2cc(C(=O)NC34CC5CC(CC(C5)C3)C4)ccc21,5.03,288 nM,1450 nM,,,
O=C(c1ccc2c(c1)c1ccccc1n2Cc1ccccn1)N1CCCCC1,1.87,215 nM,403 nM,,,
O=C(c1ccc2c(c1)c1ccccc1n2CCCCl)N1CCCCC1,1.4,88 nM,124 nM,111%,106%,
O=C(c1ccc2c(c1)c1ccccc1n2CCN1CCCCC1)N1CCCCC1,,,,,,Ki ([2]; hek293): Not Active; Ki [3]: Not Active
COC(=O)CCCn1c2ccccc2c2cc(C(=O)N3CCCCC3)ccc21,8.88,208 nM,1850 nM,37.3%,9.4%,
CCCCCn1c2ccccc2c2cc(C(=O)N3CCNCC3)ccc21,0.1,,,,,
CCOC(=O)CCn1c2ccccc2c2cc(C(=O)N3CCCCC3)ccc21,3.79,1310 nM,4980 nM,,,
CCCCCn1c2ccccc2c2cc(C(=O)N3CCS(=O)(=O)CC3)ccc21,1.96,225 nM,440 nM,91.5%,23.9%,
NCCCn1c2ccccc2c2cc(C(=O)N3CCCCC3)ccc21,,,,,,Ki ([2]; hek293): Not Active; Ki [3]: Not Active
CCCCCn1c2ccccc2c2cc(C(=O)N3CCCCC3)ncc21,3.86,35.3 nM,136 nM,101%,128%,
O=C(c1ccc2c(c1)c1ccccc1n2CCCN1CCCCC1)N1CCCCC1,,2170 nM,,,,Ki [3]: Not Active
CCCCCn1c2ccccc2c2cc(C#N)ccc21,,,,,,Ki ([2]; hek293): Not Active; Ki [3]: Not Active
CCCCCn1c2ccccc2c2cc(C(=O)CN3CCN(C)CC3)ccc21,3.78,398 nM,1500 nM,,,
CCCCCn1c2ccccc2c2cc(C(=O)NN3CCCCC3)ccc21,,1610 nM,,,,Ki [3]: Not Active
CCCCCn1c2ccccc2c2cc(CN3CCCCC3)ccc21,0.33,370 nM,122 nM,79.6%,-11.1%,
CN(C)CCCn1c2ccccc2c2cc(C(=O)N3CCCCC3)ccc21,5.92,403 nM,2390 nM,,,
CCCn1c2ccccc2c2cc(C(=O)N3CCCCC3)ccc21,1.15,521 nM,600 nM,,,
CCCCCn1c2ccccc2c2cc(C(=O)N(CC)CC)ccc21,2.03,51.8 nM,105 nM,53.1%,102%,
CCCCCn1c2ccccc2c2cc(C(=O)CN3CCS(=O)(=O)CC3)ccc21,1.34,502 nM,675 nM,,,
CCCCCn1c2ccccc2c2cc(C(=O)NCC(C)(C)C)ncc21,1.65,26.5 nM,43.6 nM,0.1%,34.7%,Activity [9]: > 50%
CCOC(=O)CCn1c2ccccc2c2cc(C(=O)N3CCS(=O)(=O)CC3)ccc21,,,,,,Ki ([2]; hek293): Not Active; Ki [3]: Not Active
O=C(c1ccc2[nH]c3ccccc3c2c1)N1CCCCC1,,,,,,Ki ([2]; hek293): Not Active; Ki [3]: Not Active
CCCCCn1c2ccccc2c2cc(C(=O)NCC3CCNCC3)ccc21,,,,,,Ki ([2]; hek293): Not Active; Ki [3]: Not Active

SMILES,Ratio Ki [1],Ki ([2]; read-out: Ki),Ki ([3]; read-out: Ki),Activity [4],Activity [5],further results
CCCCCCn1c2ccccc2c2cc(C(=O)N3CCCCC3)ccc21,2.51,96 nM,241 nM,77%,122%,
CCOC(=O)CCn1c2ccccc2c2cc(C(=O)N3CCN(C)CC3)ccc21,,3380 nM,,,,Ki [3]: Not Active
CCCCCn1c2ccccc2c2cc(C(=O)OCc3ccccn3)ccc21,0.35,1930 nM,679 nM,,,
CCCCCn1c2ccccc2c2cc(C(=O)c3ccccc3)ccc21,2.88,101 nM,291 nM,39.3%,77%,Activity [9]: > 50%
CCCCCn1c2ccccc2c2cc(C(=O)NN3CCCCC3)ncc21,2.07,171 nM,354 nM,,,
CCCCn1c2ccccc2c2cc(C(=O)N3CCCCC3)ccc21,0.24,264 nM,63 nM,67.9%,84.8%,
CCCCCn1c2ccccc2c2cc(C(=O)N3CC[N+](C)(C)CC3)ccc21.[I-],,,,,,Ki ([2]; hek293): Not Active; Ki [3]: Not Active
O=C(c1ccc2c(c1)c1ccccc1n2Cc1cccnc1)N1CCCCC1,1.71,600 nM,1020 nM,,,
CCCCCn1c2ccccc2c2cc(C(=O)NCCc3ccc(Cl)cc3)ccc21,,,,,,Ki [3]: Not Active
CCCCCn1c2ccccc2c2cc(C(=S)N3CCCCC3)ccc21,0.82,49.6 nM,40.6 nM,63%,124%,
CCCCCn1c2ccccc2c2cc(C(=O)CN3CCCCC3)ccc21,3.05,1090 nM,3330 nM,103%,-20.4%,
O=C(OCCCn1c2ccccc2c2cc(C(=O)N3CCCCC3)ccc21)N1CCS(=O)(=O)CC1,30.9,73 nM,2260 nM,27.9%,65.6%,
CC(C)(C)OC(=O)NCCCn1c2ccccc2c2cc(C(=O)N3CCS(=O)(=O)CC3)ccc21,,,,,,Ki ([2]; hek293): Not Active; Ki [3]: Not Active
CCCCCn1c2ccccc2c2cc(C(=O)N3CCOCC3)ccc21,0.71,84.5 nM,60 nM,78.7%,115%,
CCCCCn1c2ccccc2c2cc(CN3CCN(C)CC3)ccc21,0.33,740 nM,244 nM,,,
CC(C)(C)OC(=O)NCCCn1c2ccccc2c2cc(C(=O)N3CCCCC3)ccc21,,2690 nM,,,,Ki [3]: Not Active
O=C(c1ccc2c(c1)c1ccccc1n2Cc1ccncc1)N1CCCCC1,4.32,91 nM,393 nM,66.3%,74.9%,
CCCCCn1c2ccccc2c2cc(C(=O)OCc3ccncc3)ccc21,0.08,1390 nM,108 nM,,,
CCCCCn1c2ccccc2c2cc(CN3CCNCC3)ccc21,,,,,,Ki ([2]; hek293): Not Active; Ki [3]: Not Active
COCCCn1c2ccccc2c2cc(C(=O)N3CCCCC3)ccc21,8.88,83 nM,1440 nM,68.1%,63.2%,
CCCCCCCn1c2ccccc2c2cc(C(=O)N3CCCCC3)ccc21,1.14,827 nM,943 nM,,,
O=C(c1ccc2c(c1)c1ccccc1n2CCCN1CCS(=O)(=O)CC1)N1CCCCC1,9.54,249 nM,2380 nM,,,
O=C(c1ccc2c(c1)c1ccccc1n2CC1CCOCC1)N1CCCCC1,0.98,20 nM,19.5 nM,86.2%,142%,
CCCCCn1c2ccccc2c2cc(C(=O)N3CCN(C)CC3)ccc21,3.47,35.4 nM,123 nM,43.9%,84.7%,
CCCCCn1c2ccccc2c2cc(C(=O)OCC)ncc21,1.36,1370 nM,1860 nM,,,
